Columns and labels:
Thymidine kinase = molecular target: T1, Thymidine kinase (Human alphaherpesvirus 1, UniProt Q9QNF7); experiment: Inhibition of HSV1 thymidine kinase assessed as inhibition of [methyl-3H]dThd phosphorylation after 30 mins by scintillation counting
T1 sequence (Q9QNF7 whole entry): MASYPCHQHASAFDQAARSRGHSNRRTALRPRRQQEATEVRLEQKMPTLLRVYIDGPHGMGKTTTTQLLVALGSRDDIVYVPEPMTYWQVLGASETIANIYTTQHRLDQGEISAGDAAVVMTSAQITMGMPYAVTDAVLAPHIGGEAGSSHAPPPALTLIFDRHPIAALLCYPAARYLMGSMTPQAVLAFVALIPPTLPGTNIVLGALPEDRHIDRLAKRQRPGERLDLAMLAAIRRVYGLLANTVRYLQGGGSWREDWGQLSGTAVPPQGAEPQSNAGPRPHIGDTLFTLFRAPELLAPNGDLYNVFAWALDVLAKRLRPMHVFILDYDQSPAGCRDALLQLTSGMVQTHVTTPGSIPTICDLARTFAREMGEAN
Procedure, shortened: (§1)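 Recombinant enzyme in 50 mM Tris/HCl pH 8.0, 2.5 mM MgCl2, 10 mM DTT, 0.5 mM CHAPS, 3 mg/mL BSA, 2.5 mM ATP and 1 μM [methyl-3H]dThd. Inhibitor at 5-fold dilutions; 37 °C for 30 min, within the linear range. Reaction spotted on DE-81 filter disks, which were washed in 1 mM ammonium formate, water and ethanol. Radioactivity counted by scintillation. IC50 is the concentration halving dThd phosphorylation.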

[1] = molecular target: T2, Thymidine kinase, cytosolic (Homo sapiens, UniProt P04183); experiment: Inhibition of human recombinant cytosolic thymidine kinase 1 assessed as inhibition of [methyl-3H]dThd phosphorylation after 30 mins by scintillation counting; procedure, shortened: as §1
T2 sequence (P04183 whole entry): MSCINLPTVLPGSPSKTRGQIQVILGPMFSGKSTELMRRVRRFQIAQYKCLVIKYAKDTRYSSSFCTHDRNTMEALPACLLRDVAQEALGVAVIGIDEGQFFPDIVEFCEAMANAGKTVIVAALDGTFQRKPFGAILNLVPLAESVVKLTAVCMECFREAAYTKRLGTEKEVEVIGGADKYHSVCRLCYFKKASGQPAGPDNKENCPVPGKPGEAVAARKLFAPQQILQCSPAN

[2] = molecular target: T3, Thymidine kinase 2, mitochondrial (Homo sapiens, UniProt O00142); experiment: Inhibition of human recombinant mitochondrial thymidine kinase 2 assessed as inhibition of [methyl-3H]dThd phosphorylation after 30 mins by scintillation counting; procedure, shortened: as §1
T3 sequence (O00142 whole entry): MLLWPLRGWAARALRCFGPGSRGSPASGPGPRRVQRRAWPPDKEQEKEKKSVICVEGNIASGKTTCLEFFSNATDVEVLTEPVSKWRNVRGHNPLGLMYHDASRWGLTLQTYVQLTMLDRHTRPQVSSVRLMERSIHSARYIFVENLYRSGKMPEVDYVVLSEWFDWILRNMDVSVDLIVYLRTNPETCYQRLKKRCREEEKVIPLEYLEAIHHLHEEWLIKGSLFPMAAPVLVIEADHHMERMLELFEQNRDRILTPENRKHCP

[3] = Inhibition of Varicella zoster virus thymidine kinase assessed as inhibition of [methyl-3H]dThd phosphorylation after 30 mins by scintillation counting; design: species or system Human alphaherpesvirus 3; procedure, shortened: as §1
Deoxynucleoside kinase = molecular target: T4, Deoxynucleoside kinase (Drosophila melanogaster, UniProt Q9XZT6); experiment: Inhibition of Drosophila melanogaster multifunctional deoxynucleoside kinase assessed as inhibition of [methyl-3H]dThd phosphorylation after 30 mins by scintillation counting; procedure, shortened: as §1
T4 sequence (Q9XZT6 whole entry): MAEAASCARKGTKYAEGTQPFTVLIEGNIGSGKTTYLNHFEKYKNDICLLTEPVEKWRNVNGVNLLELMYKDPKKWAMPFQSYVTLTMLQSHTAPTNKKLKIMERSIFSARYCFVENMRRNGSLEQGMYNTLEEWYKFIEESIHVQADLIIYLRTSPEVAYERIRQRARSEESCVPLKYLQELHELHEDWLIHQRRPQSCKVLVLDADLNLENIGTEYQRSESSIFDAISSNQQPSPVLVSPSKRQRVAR

Homo sapiens = species: Homo sapiens; experiment: Selectivity ratio of IC50 for human recombinant cytosolic thymidine kinase 1 to IC50 for human recombinant mitochondrial thymidine kinase 2
[4] = molecular target: T3, Thymidine kinase 2, mitochondrial; experiment: Inhibition of thymidine kinase 2
[5] = molecular target: T3, Thymidine kinase 2, mitochondrial; experiment: Competitive inhibition of human recombinant mitochondrial thymidine kinase 2 using ATP as substrate by Lineweaver-Burke plotting; conditions: in the assay text read “using thymidine as substrate” for “using ATP as substrate”
Procedure, shortened: (§2)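 Purified recombinant TK-2 in the same radiometric filter-binding assay. For dThd-varied kinetics, dThd was 0.4–5 μM with ATP saturating at 2.5 mM. For ATP-varied kinetics, ATP was 5–100 μM with dThd saturating at 20 μM. Km, Ki and inhibition mode were derived from Lineweaver-Burk plots.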

[6] = molecular target: T3, Thymidine kinase 2, mitochondrial; experiment: Uncompetitive inhibition of human recombinant mitochondrial thymidine kinase 2 using thymidine as substrate by Lineweaver-Burke plotting; conditions: in the assay text read “using ATP as substrate” for “using thymidine as substrate”; procedure, shortened: as §2

Row | SMILES | IC50 (Thymidine kinase) | IC50 [1] | IC50 [2] | IC50 [3] | IC50 (Deoxynucleoside kinase) | Ratio IC50 (Homo sapiens) | Ki [4] | IC50 [4] | Ki [5] | Ki [6]
1 | Cc1cn([C@H]2C[C@H](NC(=S)Nc3ccc(Cl)c(C(F)(F)F)c3)[C@@H](COC(c3ccccc3)(c3ccccc3)c3ccccc3)O2)c(=O)[nH]c1=O | > 500 µM | > 500 µM | > 500 µM | > 500 µM | > 500 µM | – | – | – | – | –
2 | Cc1cn([C@H]2C[C@H](n3nncc3-c3ccc(Cl)cc3)[C@@H](CO)O2)c(=O)[nH]c1=O | 392 µM | 109 µM | 4 µM | – | 30 µM | – | – | – | – | –
3 | Cc1cn([C@H]2C[C@H](NC(=S)Nc3ccc(Cl)c(C(F)(F)F)c3)[C@@H](CO)O2)c(=O)[nH]c1=O | – | 316 µM | 0.15 µM | – | – | 2100 | – | – | – | –
4 | Cc1cn([C@H]2C[C@H](n3cc(-c4ccc(Cl)cc4)nn3)[C@@H](CO)O2)c(=O)[nH]c1=O | 27 µM | 71 µM | 0.046 µM | 3.3 µM | 1.8 µM | – | – | – | – | –
5 | CCCCCC(=O)N[C@H]1C[C@H](n2cc(C)c(=O)[nH]c2=O)O[C@@H]1CO | – | – | – | – | – | – | 0.15 µM | – | – | –
6 | Cc1cn([C@H]2C[C@H](n3cc(-c4ccc(Cl)c(Cl)c4)nn3)[C@@H](CO)O2)c(=O)[nH]c1=O | 30 µM | 75 µM | 0.042 µM | 2.7 µM | 0.99 µM | – | – | – | – | –
7 | Cc1cn([C@H]2C[C@H](n3nncc3-c3ccccc3)[C@@H](CO)O2)c(=O)[nH]c1=O | 445 µM | ≥ 500 µM | 1.1 µM | 19 µM | 17 µM | – | – | – | – | –
8 | O=c1[nH]c(=O)n([C@H]2C[C@H](n3cc(-c4ccccc4)nn3)[C@@H](CO)O2)cc1/C=C/Br | 36 µM | > 500 µM | 0.25 µM | 3.7 µM | 2.9 µM | – | – | – | – | –
9 | Cc1cn([C@H]2C[C@H](n3ccnn3)[C@@H](CO)O2)c(=O)[nH]c1=O | 212 µM | ≥ 500 µM | 4.7 µM | 15 µM | 40 µM | – | – | – | – | –
10 | Cc1cn([C@H]2C[C@H](n3cc(Cc4ccccc4)nn3)[C@@H](CO)O2)c(=O)[nH]c1=O | 158 µM | 318 µM | 0.3 µM | 6.4 µM | 3.9 µM | – | – | – | – | –
11 | Cc1cn([C@H]2C[C@H](n3cc(-c4ccccn4)nn3)[C@@H](CO)O2)c(=O)[nH]c1=O | 46 µM | 316 µM | 1.3 µM | 3.1 µM | 3.8 µM | – | – | – | – | –
12 | CNC(=O)c1ccc(C(OCCCCCCCCn2cc(C)c(=O)[nH]c2=O)(c2ccccc2)c2ccccc2)cc1 | – | – | – | – | – | – | – | 0.4 µM | – | –
13 | Cc1cn([C@H]2C[C@H](n3cc(CC4CCCC4)nn3)[C@@H](CO)O2)c(=O)[nH]c1=O | 48 µM | 177 µM | 0.15 µM | 3.1 µM | 3 µM | – | – | – | – | –
14 | Cc1cn([C@H]2C[C@H](n3cc(-c4ccccc4)nn3)[C@@H](CO)O2)c(=O)[nH]c1=O | 28 µM | 54 µM | 0.32 µM | 2.5 µM | 2.2 µM | – | – | – | – | –
15 | O=c1[nH]c(=O)n([C@H]2C[C@H](n3cc(-c4ccc(Cl)cc4)nn3)[C@@H](CO)O2)cc1/C=C/Br | 4.5 µM | > 500 µM | 0.036 µM | 1.7 µM | 0.46 µM | > 14000 | – | – | 0.012 µM | 0.41 µM
16 | O=c1[nH]c(=O)n([C@@H]2O[C@H](CO)[C@@H](O)C2O)cc1/C=C/Br (single isomer, unassigned) [SORIVUDINE] | – | – | – | – | – | – | 10.4 µM | – | – | –
17 | CCCCc1cn([C@H]2C[C@H](n3cc(C)c(=O)[nH]c3=O)O[C@@H]2CO)nn1 | 95 µM | 366 µM | 0.23 µM | 4.3 µM | 4.1 µM | – | – | – | – | –

Source: ChEMBL document CHEMBL1156937, “3'-[4-Aryl-(1,2,3-triazol-1-yl)]-3'-deoxythymidine analogues as potent and selective inhibitors of human mitochondrial thymidine kinase” (J Med Chem, 2010)
